# Screening data deposited in PubChem BioAssay by The Scripps Research Institute Molecular Screening Center.
# An excerpt weighted towards active compounds, which were near 2.6% of everything screened.
# V1R ag counter: counter-screen for oxytocin receptor agonists: human V1a receptor agonists; P37288; CHO-V1R cells, Fluo-8 calcium fluorescence, agonist mode; 0% DMSO, 100% 3 nM vasopressin; activation, % at 3 µM; 320,000 tested, 0.25% active; AID 2797;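 active means activation above the mean activation of all tested compounds plus 3 SD, per screening run, cut at about 20% in these data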;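 further: signal is peak over basal fluorescence ratio across a 100 second FLIPR read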
# OXTR potentiator: potentiators of human oxytocin receptor | P30559 | CHO-OTR cells, Fluo-8 calcium fluorescence, potentiator mode; 0% = oxytocin EC15, 100% = EC100 | activation, % at 3 µM | 320,000 tested, 0.061% active | AID 2445;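 active means activation above that plate's cutoff, the mean activation of tested compounds plus 3 SD, cut at about 6.6% in these data, passing the limit was not always enough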;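 further: 100% uses oxytocin at 75 nM as the full agonist control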
# Target sequence (P30559 whole entry, looked up): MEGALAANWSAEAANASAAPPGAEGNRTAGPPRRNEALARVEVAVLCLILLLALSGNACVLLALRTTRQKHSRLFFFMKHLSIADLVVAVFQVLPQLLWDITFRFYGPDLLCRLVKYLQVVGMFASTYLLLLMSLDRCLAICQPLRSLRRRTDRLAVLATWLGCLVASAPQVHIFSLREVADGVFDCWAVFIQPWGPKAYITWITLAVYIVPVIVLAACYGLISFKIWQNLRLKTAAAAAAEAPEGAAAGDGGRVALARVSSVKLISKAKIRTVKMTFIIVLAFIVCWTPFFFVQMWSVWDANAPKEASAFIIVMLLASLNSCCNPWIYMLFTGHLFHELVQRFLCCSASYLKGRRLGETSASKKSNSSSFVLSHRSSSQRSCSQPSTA
#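 Measured by – Fluo-8 calcium dye fluorescence · Test system – human OTR in CHO cells · Dosing – one concentration, 3.0 µM compound · Controls – EC15 oxytocin alone as 0%, 75 nM oxytocin as 100% · Evaluation – normalized max/min fluorescence ratio, % activation · Timing – 6 min pre-incubation, 100 s read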
# CHO parental Ca: counter-screen: ATP calcium response change in parental CHO cells; parental CHO-K1, ATP-induced calcium, Fluo-8 fluorescence; inhibition, % at 5.6 µM; 330,000 tested, 0.63% active; AID 463079;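 active means inhibition above that plate's mean sample inhibition plus 3 SD, cut at about 26% in these data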;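 further: 0% = ATP-challenged DMSO wells and 100% = DMSO wells without ATP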
#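 Assay system – parental CHO cells · Reagent – ATP stimulus · Detection – intracellular calcium via Fluo-8 no-wash fluorescent dye · Evaluation – percent inhibition of ATP-evoked calcium rise, normalized to controls · Controls – ATP wells versus no-ATP DMSO wells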
# OX1R antag-1: antagonists of human orexin 1 receptor | O43613 | CHO/OX1R cells, Fluo-8 calcium fluorescence, orexin A | inhibition, % at 5 µM | 330,000 tested, 0.43% active;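 active means inhibition above its plate's threshold, mean inhibition of all tested compounds on the plate plus 3 SD, cut at about 37% in these data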;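 further: 0% = orexin A challenge wells and 100% = SB-334867-A antagonist wells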
# OX1R antag-2: OX1R (human) antagonism | OX1R-expressing cells, FRET antagonist read-out | 330,000 tested, 1.8% active | inhibition, % at 6.6 µM | AID 485270 | O43613; in the data active means inhibition mostly above about 38%, no sharp cut-off; inactive means mostly below about 40%;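 further: 0% = agonist challenge alone and 100% = reference antagonist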
# OXTR agonist: human OXTR agonism. 320,000 tested, 0.32% active. P30559. CHO-OTR cells, Fluo-8 calcium fluorescence; normalized: DMSO 0%, oxytocin 100%. activation, % at 3 µM;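 active means activation above the mean of all tested compounds plus 3 SD, cutoff set per screening run, cut at about 20% in these data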;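 further: peak over basal fluorescence ratio from a 100 s FLIPR kinetic read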
# OX1R HTRF confirm: OX1R (human) antagonism, HTRF confirmed; 1,800 tested, 49% active; OX1R-expressing cells, HTRF antagonist assay; shares compounds with OX1R antag-2; inhibition, % at 6.6 µM; in the data active means inhibition above about 55%;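 further: CHO cells expressing OX1R stimulated with orexin A at about EC80; 0% = agonist challenge alone and 100% = reference antagonist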
# CHO-K1 HTRF cnt: counter-screen for OX1R antagonists: effect in parental CHO-K1 cells. shares compounds with OX1R antag-2. HTRF counterscreen. inhibition, % at 6.6 µM. 1,800 tested, 48% active; in the data active means inhibition above about 17%;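 further: 0% = agonist challenge with vehicle and 100% = vehicle alone without agonist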
# Starred values were filed as active, the others as inactive; · = no result shown; + = active, no number.
SMILES,V1R ag counter,OXTR potentiator,CHO parental Ca,OX1R antag-1,OX1R antag-2,OXTR agonist,OX1R HTRF confirm,CHO-K1 HTRF cnt
Cc1ccc2nc3c(cc(C#N)c(=O)n3-c3nccs3)c(=O)n2c1,-1.7,-13.7,-4.3,-12.6,168.9*,-1.8,90.1*,77.3*
N#C/C(=C\c1ccc([N+](=O)[O-])cc1)c1ccccn1,-1.6,-4.4,-14.2,-6.6,121.0*,-2.6,53.1,51.1*
Cc1noc(C)c1S(=O)(=O)Nc1ccc(O)c2c(=O)cc(-c3ccccc3Cl)oc12,-1.1,-5.0,-7.3,24.9,85.2*,-0.8,93.2*,0.8
CCN(C(=O)CSc1nnc(-c2c[nH]c3ccccc23)o1)C1CCS(=O)(=O)C1 (stereo not given),-0.2,-2.6,-15.7,-21.5,31.9,1.0,·,·
O=C(Cc1cccs1)Nc1cccc(-c2nc3ccccc3o2)c1,4.1,-8.8,-21.1,6.8,77.5*,10.9,74.2*,-0.1
COc1ccccc1C(=O)Oc1ccc2c(c1)O/C(=C\c1ccncc1)C2=O,8.6,-3.1,-6.3,-9.1,77.8*,6.5,19.3,-6.1
Cc1ccc(NC(=O)C2CCCN(S(=O)(=O)c3cccs3)C2)cc1 (stereo not given),4.1,-6.2,-9.0,-18.5,21.9,3.6,·,·
CCCCc1ccc(C2C3=C(CC(C)(C)CC3=O)NC3=C2C(=O)c2ccccc23)cc1 (stereo not given),0.1,-2.8,-9.5,2.1,17.0,0.6,·,·
Cc1ccc(C)c(S(=O)(=O)N2CCCC2CNC(=O)C(=O)NC2CCCCCC2)c1 (stereo not given),-1.2,2.3,-40.2,-20.9,21.6,-2.7,·,·
CCOC(=O)CN1C=C(c2ccc3ccccc3n2)C(C[N+](=O)[O-])c2ccccc21 (stereo not given),-0.1,-9.1,-21.1,-19.9,117.0*,-0.4,55.3*,66.6*
Cc1ccc(/C(O)=C2/C(=O)C(=O)N(CCN3CCOCC3)C2c2ccccn2)cc1 (stereo not given),-0.3,-3.4,15.0,-2.5,82.3*,0.3,23.7,32.7*
O=C(Nc1ccc(F)c(Cl)c1)C1CC2CCC1C2 (stereo not given),2.9,-6.2,-21.5,-15.8,13.8,-3.8,·,·
COc1cccc(/C=N/NC(=O)c2nnn(-c3nonc3N)c2-c2cccs2)c1,8.6,-15.0,8.2,-8.5,18.8,8.1,·,·
CC1=NN(C(N)=S)C(=O)C1N=Nc1ccccc1C (stereo not given),-0.8,-8.2,-31.4,-23.4,96.0*,-2.3,31.4,17.1*
Cc1ccc(S(=O)(=O)N(C)c2ccc(OC(=O)COc3ccccc3)cc2)cc1,4.5,-5.5,10.2,0.3,4.5,4.0,·,·
CCOc1cc(/C=C2/NC(=O)NC2=O)cc([N+](=O)[O-])c1O,0.6,-4.6,5.7,3.5,80.3*,1.0,49.3,73.9*
C=CCNC1=C(Cl)C(=O)c2ccccc2C1=O,-1.7,8.6,-10.6,-1.9,140.5*,-2.1,64.3*,93.6*
O=S(=O)(Nc1nc2ccccc2nc1NCc1ccco1)c1ccc(F)cc1,3.9,0.2,-11.7,-26.5,171.3*,6.2,18.4,3.2
Cc1cc(/C=N/n2c(COc3ccccc3)nc3ccccc3c2=O)c(O)c([N+](=O)[O-])c1,1.8,-6.5,-18.3,-17.6,91.9*,-1.8,36.6,12.2
CC(C)CN(C(=O)c1cc([N+](=O)[O-])cc([N+](=O)[O-])c1)C1CCS(=O)(=O)C1 (stereo not given),0.1,1.7,-6.4,-5.7,91.3*,0.1,69.9*,50.2*
CC1CCCC(C)N1CC(O)Cn1c2ccccc2c2ccccc21 (stereo not given),1.5,-3.9,-17.5,-25.4,11.9,2.9,·,·
CCn1c2ccccc2c2cc(NC(=O)c3ccco3)ccc21,-1.1,-4.9,-24.1,17.7,77.2*,-2.1,52.4,15.8
COc1ccc(OC)c(/C=C/C(=O)N(C)CC(=O)Nc2ccc(N3CCOCC3)cc2)c1,0.0,-4.4,-4.2,0.8,-1.8,-0.4,·,·
Cc1ccc(N2CN=c3s/c(=C\c4cccnc4)c(=O)n3C2)cc1,0.6,-12.7,1.7,-22.7,98.6*,-0.6,35.9,48.9*
O=C(NNc1ccccc1[N+](=O)[O-])Nc1ccc(Cl)c(Cl)c1,12.8,-10.8,11.5,8.6,18.8,14.0,·,·
